This note sets out measurements from ChEMBL document CHEMBL1125037, “Synthesis and antihypertensive activity of 4-(1,2-dihydro-2-oxo-1-pyridyl)-2H-1-benzopyrans and related compounds, new potassium channel activators” (1990).

Experiment [1] relates to Rattus norvegicus. The experiment is described as follows: Dose required to reduce blood pressure by 30 mmHg after (po) administration in conscious spontaneously hypertensive rat. Format: functional. In a few lines: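 Conscious male Okamoto-strain SHR (280-330 g, >180 mmHg) were given two to four oral doses beyond the 1 mg/kg screen. Mean arterial pressure was recorded directly via an aortic catheter in unrestrained rats. The ED30, the dose in µg/kg lowering pressure by 30 mmHg, came from linear regression of effect vs log dose.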

The subject of experiment [2] is Rattus norvegicus. As to the kind of experiment: Antihypertensive effect after 1 mg/kg (po) administration in conscious spontaneously hypertensive rat (over a time period of 0-210 minutes). Format: functional. In a few lines: (§1)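 Male Okamoto-strain SHR (280-330 g, blood pressure >180 mmHg), conscious and unrestrained, given 1 mg/kg orally as a screening dose. Mean arterial pressure was recorded directly and continuously via an aortic catheter from 1 h before to 3.5 h after dosing. The effect is the mean of the maximum individual changes over 3.5 h; N ≥ 3.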

Experiment [3] concerns Rattus norvegicus. As to the kind of experiment: Dose required to reduce mean blood pressure was determined after 20h following(po) administration in conscious spontaneously hypertensive rat. It counts as functional.
A short description of experiment [4]: Ratio of ED30(20h) to ED30(2h) was determined. Format: functional.
For experiment [5], the system named is Rattus norvegicus. As to the kind of experiment: Dose required to reduce mean blood pressure was determined after 2 hr following(po) administration in conscious spontaneously hypertensive rat. It counts as functional.
In experiment [6] the test system is Rattus norvegicus. The experiment is described as follows: Dose required to reduce mean blood pressure after 2 hr following (po) administration conscious spontaneously hypertensive rat. It counts as functional.
In experiment [7] the test system is Rattus norvegicus. The experiment is described as follows: Dose required to reduce mean blood pressure after 20 hr following (po) administration conscious spontaneously hypertensive rat. It counts as functional.
Experiment [8] deals with Rattus norvegicus. The experiment is described as follows: Antihypertensive effect after 1 mg/kg (po) administration in conscious spontaneously hypertensive rat (over a time period of 0-210 min). It counts as functional, organism-based. Set-up: dose 1 mg/kg. In a few lines:
as §1

Take `COC(=N)c1ccc2c(c1)C(N1CCCC1=O)[C@H](O)C(C)(C)O2` (stereo partly specified): in the experiment on Rattus norvegicus [1], the ED30 turned out to be 0.083 mg/kg. Besides, in the experiment on Rattus norvegicus [2], the “Max fall in blood pressure” value was 76 mmHg.
As for `CC1(C)Oc2ccc([N+](=O)[O-])cc2[C@@H](n2ccccc2=O)[C@@H]1O`, the ED30 with Rattus norvegicus [3] was determined as 0.884 mg/kg; with Rattus norvegicus [5], 0.035 mg/kg; in the experiment with Rattus norvegicus [1], 0.024 mg/kg. In experiment [4], the Ratio worked out at 25.2. Moreover, the “Max fall in blood pressure” value in the experiment on Rattus norvegicus [2] was 113 mmHg.
With `CC1(C)Oc2ccc(C#N)cc2[C@@H](n2ccccc2=O)[C@@H]1O` [EMAKALIM], the values for the ED30 with Rattus norvegicus [3], in the experiment with Rattus norvegicus [5] and in the experiment with Rattus norvegicus [1] were 0.138 mg/kg, 0.045 mg/kg and 0.05 mg/kg, respectively. In addition, the Ratio in experiment [4] stood at 3.1. In the experiment on Rattus norvegicus [2], the “Max fall in blood pressure” value worked out at 108 mmHg.
Take `CC1(C)C=C(n2cc(N)ccc2=O)c2cc(C#N)ccc2O1`: the Ratio in experiment [4] is 4.7. Further, the ED30 in the experiment on Rattus norvegicus [6] amounted to 0.341 mg/kg; in the experiment on Rattus norvegicus [7] it was 1.61 mg/kg; with Rattus norvegicus [1] it was 0.206 mg/kg. Besides, the “Max fall in blood pressure” value in the experiment with Rattus norvegicus [2] came to 94 mmHg.
In the experiment with Rattus norvegicus [1], `CC1(C)CC(n2ccccc2=O)c2cc(C#N)ccc2O1` (stereo unspecified) gave an ED30 of 0.15 mg/kg. Besides, the “Max fall in blood pressure” value in the experiment on Rattus norvegicus [2] was 92 mmHg.
For `COc1ccn(C2=CC(C)(C)Oc3ccc(C#N)cc32)c(=O)c1`, the ED30 in the experiment on Rattus norvegicus [1] was determined as 0.066 mg/kg. Also, the “Max fall in blood pressure” value in the experiment with Rattus norvegicus [2] was determined as 113 mmHg.
For `CC1(C)Oc2ccc(C#N)cc2C(n2ncccc2=O)[C@@H]1O` (stereo partly specified), the Ratio in experiment [4] was 1.8. In addition, the figures for the ED30 in the experiment on Rattus norvegicus [6], in the experiment on Rattus norvegicus [7] and in the experiment on Rattus norvegicus [1] were 0.045 mg/kg, 0.082 mg/kg and 0.036 mg/kg, respectively. Also, the “Max fall in blood pressure” value in the experiment on Rattus norvegicus [2] worked out at 77 mmHg.
Taken in the same sequence, the figures for `CC1(C)C=C(n2ccccc2=O)c2cc(C#N)ccc2O1` [BIMAKALIM] were 5.2, 0.036 mg/kg, 0.186 mg/kg, 0.01 mg/kg and 142 mmHg.
As to `COc1ccn([C@@H]2c3cc(C#N)ccc3OC(C)(C)[C@H]2O)c(=O)c1`, in the experiment with Rattus norvegicus [1], the ED30 stood at 0.197 mg/kg. For the same compound, in the experiment with Rattus norvegicus [2], the “Max fall in blood pressure” value worked out at 73 mmHg.
As for `CC1(C)C=C(n2ccncc2=O)c2cc(C#N)ccc2O1`, in experiment [4], the Ratio stood at 9.4. Further, the figures for the ED30 in the experiment on Rattus norvegicus [6], in the experiment on Rattus norvegicus [7] and in the experiment on Rattus norvegicus [1] were 0.038 mg/kg, 0.357 mg/kg and 0.022 mg/kg, respectively. Further, the “Max fall in blood pressure” value in the experiment with Rattus norvegicus [2] is reported as 105 mmHg.
Regarding `CCOc1ccn(C2=CC(C)(C)Oc3ccc(C#N)cc32)c(=O)c1`, in experiment [4], the Ratio is over 7.3. Moreover, the ED30 in the experiment with Rattus norvegicus [6] is 0.137 mg/kg; in the experiment on Rattus norvegicus [7] it was over 1 mg/kg; in the experiment on Rattus norvegicus [1] it was 0.017 mg/kg. Also, the “Max fall in blood pressure” value in the experiment with Rattus norvegicus [2] is 136 mmHg.
In turn, `CC1(C)Oc2ccc([N+](=O)[O-])cc2[C@@H](n2ccccc2=O)[C@@H]1OC=O` registered an ED30 in the experiment with Rattus norvegicus [1] of 0.074 mg/kg. For the same compound, the “Max fall in blood pressure” value in the experiment with Rattus norvegicus [2] is 129 mmHg.
Consider `COC(=O)c1ccc2c(c1)C(n1ccccc1=O)=CC(C)(C)O2`, for which the Ratio in experiment [4] was 3.6. For the same compound, the values for the ED30 in the experiment on Rattus norvegicus [6], in the experiment on Rattus norvegicus [7] and in the experiment on Rattus norvegicus [1] were 0.573 mg/kg, 2.06 mg/kg and 0.202 mg/kg, respectively. Moreover, the “Max fall in blood pressure” value with Rattus norvegicus [2] amounted to 98 mmHg.
Regarding `CC1(C)C=C(n2ccccc2=O)c2cc(Br)ccc2O1`, the Ratio in experiment [4] came out at 18.4. Further, the values for the ED30 with Rattus norvegicus [6], with Rattus norvegicus [7] and in the experiment with Rattus norvegicus [1] were 0.069 mg/kg, 1.27 mg/kg and 0.11 mg/kg, respectively. Also, the “Max fall in blood pressure” value in the experiment with Rattus norvegicus [2] is 131 mmHg.
`CC1(C)Oc2ccc([N+](=O)[O-])cc2[C@]2(n3ccccc3=O)O[C@H]12`: the ED30 in the experiment on Rattus norvegicus [1] came to 0.06 mg/kg. For the same compound, the “Max fall in blood pressure” value in the experiment on Rattus norvegicus [2] was 118 mmHg.
Compound `CC1(C)Oc2ccc(C#N)cc2[C@]2(n3ccccc3=O)O[C@H]12` showed an ED30 with Rattus norvegicus [1] of 0.202 mg/kg. For the same compound, in the experiment with Rattus norvegicus [2], the “Max fall in blood pressure” value is recorded as 69 mmHg.
Consider `CC1(C)Oc2ccc(C#N)cc2[C@@H](n2ccccc2=O)[C@@H]1OC=O`, for which the Ratio in experiment [4] worked out at 6.2. The ED30 with Rattus norvegicus [6] is 0.067 mg/kg; with Rattus norvegicus [7], 0.416 mg/kg; in the experiment with Rattus norvegicus [1], 0.03 mg/kg. In addition, the “Max fall in blood pressure” value with Rattus norvegicus [2] was determined as 101 mmHg.
For `CC(=O)O[C@H]1[C@H](n2ccccc2=O)c2cc(C#N)ccc2OC1(C)C`, in experiment [4], the Ratio came to 3.6. For the same compound, the ED30 is 0.112 mg/kg with Rattus norvegicus [6], 0.405 mg/kg with Rattus norvegicus [7] and 0.106 mg/kg with Rattus norvegicus [1]. In addition, the “Max fall in blood pressure” value in the experiment with Rattus norvegicus [2] worked out at 89 mmHg.
For `CC1(C)Oc2ccc(C#N)cc2C(n2ccncc2=O)[C@@H]1O` (stereo partly specified), the Ratio in experiment [4] stood at 4.4. In addition, the ED30 with Rattus norvegicus [6] is 0.291 mg/kg; with Rattus norvegicus [7], 1.29 mg/kg; with Rattus norvegicus [1], 0.01 mg/kg. Further, the “Max fall in blood pressure” value with Rattus norvegicus [2] is on record as 75 mmHg.
For the compound `CC1(C)Oc2ccc(C#N)cc2C(N2N=CCCC2=O)[C@@H]1O` (stereo partly specified), the Ratio in experiment [4] came out at 2.6. Further, the ED30 amounted to 0.056 mg/kg in the experiment with Rattus norvegicus [6], 0.148 mg/kg in the experiment on Rattus norvegicus [7] and 0.211 mg/kg in the experiment with Rattus norvegicus [1]. In addition, the “Max fall in blood pressure” value in the experiment on Rattus norvegicus [2] is 63 mmHg.
`CC1(C)C=C(n2ccccc2=O)c2cc([N+](=O)[O-])ccc2O1`: the Ratio in experiment [4] was 146. Moreover, the ED30 turned out to be 0.0007 mg/kg with Rattus norvegicus [6], 0.102 mg/kg in the experiment with Rattus norvegicus [7] and 0.00083 mg/kg with Rattus norvegicus [1]. Further, the “Max fall in blood pressure” value in the experiment on Rattus norvegicus [2] was 140 mmHg.
With `CC1(C)Oc2ccc(C#N)cc2C(n2ccc(=O)[nH]c2=O)[C@@H]1O` (stereo partly specified), the “Max fall in blood pressure” value in the experiment with Rattus norvegicus [8] was “Not significant”.
For the compound `CC1(C)Oc2ccc(C#N)cc2[C@@H](n2cccc(N)c2=O)[C@@H]1O`, the “Max fall in blood pressure” value in the experiment with Rattus norvegicus [8] is “Not significant”.
`CC(=O)c1ccc2c(c1)C(n1ccccc1=O)=CC(C)(C)O2`: in experiment [4], the Ratio was found to be 7.4. The ED30 was 0.074 mg/kg in the experiment with Rattus norvegicus [6], 0.546 mg/kg in the experiment on Rattus norvegicus [7] and 0.025 mg/kg in the experiment on Rattus norvegicus [1]. Moreover, the “Max fall in blood pressure” value with Rattus norvegicus [2] is given as 130 mmHg.
`CC1(C)Oc2ccc(C#N)cc2[C@@H](n2cc(Cl)cc(Cl)c2=O)[C@@H]1O`: in the experiment on Rattus norvegicus [8], the “Max fall in blood pressure” value was “Not significant”.
Regarding `CC1(C)Oc2ccc(C#N)cc2[C@H](N2CCCC2=O)[C@H]1O` [(-)-CROMAKALIM], in experiment [4], the Ratio stood at 4.6. The ED30 was found to be 0.131 mg/kg in the experiment with Rattus norvegicus [6], 0.603 mg/kg in the experiment with Rattus norvegicus [7] and 0.11 mg/kg in the experiment on Rattus norvegicus [1]. Moreover, in the experiment on Rattus norvegicus [2], the “Max fall in blood pressure” value was 78 mmHg.
`CC1(C)Oc2ccc(C=O)cc2[C@@H](n2ccccc2=O)[C@@H]1O`: in the experiment with Rattus norvegicus [8], the “Max fall in blood pressure” value is “Not significant”.
As to `CC1(C)C=C(n2ccccc2=O)c2cc(C(N)=O)ccc2O1`, in the experiment on Rattus norvegicus [8], the “Max fall in blood pressure” value was “Not significant”.
Take `CC1(C)Oc2ccc(/N=C/c3ccc(Cl)cc3Cl)cc2C(N2CCCC2=O)[C@@H]1O` (stereo partly specified): the “Max fall in blood pressure” value in the experiment on Rattus norvegicus [8] is “Not significant”.
Regarding `N#Cc1ccc2c(c1)[C@@H](n1ccccc1=O)[C@H](O)C1(CCCC1)O2`, in the experiment with Rattus norvegicus [8], the “Max fall in blood pressure” value is “Not significant”.
